In brackets after ≈: the same amount, converted by molar mass.
Columns and labels:
[1] = test system: Plasmodium berghei; test: Antimalarial activity against Plasmodium berghei ANKA expressing GFP infected in NMRI mouse assessed as inhibition of parasitemia at 50 mg/kg, ip qd administered as single dose on day 0 to 4 of exposure measured on day 5 post exposure by FACS method relative to control; type: functional
In short: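 P. berghei ANKA GFP infection in mice; dosed intraperitoneally at 50 mg/kg/day × 4, with chloroquine 10 mg/kg ip as reference and untreated controls. Read-out was % reduction in parasitaemia relative to controls, with survival in days also recorded.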

[2] = test system: Liver microsome; test: Drug metabolism in human liver microsomes at 1 uM by LC/MS method; type: ADME
[3] = Drug metabolism in mouse liver microsomes at 1 uM by LC/MS method; type: ADME
[4] = test system: Liver microsome; test: Intrinsic clearance in human liver microsomes assessed as compound metabolized at 1 uM pre-incubated at 37 degC before addition of NADPH-generating system by LC/MS method; type: ADME
[5] = test system: Plasmodium berghei; test: Antimalarial activity against Plasmodium berghei ANKA expressing GFP infected in NMRI mouse assessed as increase in mouse survival at 50 mg/kg, ip qd administered as single dose on day 0 to 4 of exposure measured on day 5 post exposure by FACS method (reference value: 7 days); type: functional
In short: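 P. berghei ANKA GFP infection in mice, dosed intraperitoneally at 50 mg/kg/day × 4. An untreated control group and a chloroquine 10 mg/kg ip reference group were included. Read-outs were % reduction in parasitaemia and mean survival in days.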

[6] = test system: Liver; test: Intrinsic clearance in mouse liver microsomes assessed as compound metabolized at 1 uM pre-incubated at 37 degC before addition of NADPH-generating system by LC/MS method; type: ADME
[7] = Solubility in phosphate buffer at pH 6.5 by nephelometry; type: physicochemical

Cc1cc(/C=C2\S/C(=N\c3ccccc3)N(C3CCCCC3)C2=O)c(C)n1-c1ccc(F)cc1
inhibition in vivo at 50 mg/kg [1]: 12%
Drug metabolism [2]: metabolite_notdetected
Drug metabolism [3]: metabolite_notdetected
CLH [4]: 360 µL/min/mg
Survival [5]: 6 days
CLH [6]: 55 µL/min/mg
solubility kinetic [7]: 0.8 µg/mL (≈ 1.69 µM)
